What all share (format): functional
Experiment [1] is described as follows: Antioxidant activity assessed as trolox equivalents of ABTS radical scavenging activity at 30 mins by TEAC assay. A digest of the protocol: (§1)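 ABTS•+ scavenging run per an earlier published method. Standard curve built from six 1:2 serial dilutions of a 500 μg/mL stock solution. Activity expressed as Trolox equivalent antioxidant capacity (TEAC), read at 5 min intervals from 0 to 40 min after starting incubation with the radical. Seven technical replicates.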

Experiment [2] is described as follows: Antioxidant activity assessed as trolox equivalents of ABTS radical scavenging activity at 10 mins by TEAC assay. A digest of the protocol:
as §1

Experiment [3] is described as follows: Antioxidant activity assessed as trolox equivalents of ABTS radical scavenging activity at 15 mins by TEAC assay. Summed up: as §1
Experiment [4] is described as follows: Antioxidant activity assessed as trolox equivalents of ABTS radical scavenging activity at 20 mins by TEAC assay. A digest of the protocol: as §1
Experiment [5] in a line: Antioxidant activity assessed as trolox equivalents of ABTS radical scavenging activity at 0 min by TEAC assay. A digest of the protocol: as §1
The nature of experiment [6]: Antioxidant activity assessed as trolox equivalents of ABTS radical scavenging activity at 40 mins by TEAC assay. A digest of the protocol:
as §1

Experiment [7] concerns Radical scavenging activity. The experiment can be described thus: Antioxidant activity assessed as DPPH radical scavenging activity. In general terms: DPPH is a stable violet radical that fades when it is reduced.
Experiment [8] in a line: Antioxidant activity assessed as trolox equivalents of ABTS radical scavenging activity at 35 mins by TEAC assay. A digest of the protocol: as §1
Experiment [9] can be described thus: Antioxidant activity assessed as trolox equivalents of ABTS radical scavenging activity at 5 mins by TEAC assay. Summed up: as §1
Experiment [10] can be described thus: Antioxidant activity assessed as trolox equivalents of ABTS radical scavenging activity at 25 mins by TEAC assay. A digest of the protocol: as §1

Calls of active or inactive are those of the source. The rule behind the calls is not given here.

Turning to `O=C(/C=C/c1ccc(O[C@@H]2O[C@H](COC(=O)[C@]3(O)C[C@@H](O)[C@@H](O)[C@H](OC(=O)/C=C/c4ccc(O)c(O)c4)C3)[C@@H](O)[C@H](O)[C@H]2O)c(O)c1)O[C@@H]1C[C@](O)(C(=O)O)C[C@@H](O)[C@H]1O`, the Activity in [1] was 3.71; in [2], 3.01; in [3], 3.18; in experiment [4] it was 3.64; in [5], 1.51; in experiment [6], 3.89. For the same compound, the results for the Activity in experiment [8], in experiment [9] and in [10] were 3.81, 2.71 and 3.73, respectively. Moreover, in experiment [7], the outcome was Active.
In the case of `O=C(O)CC(=O)O[C@@H]1C[C@@](O)(C(=O)O)C[C@@H](OC(=O)/C=C/c2ccc(O[C@@H]3O[C@H](COC(=O)[C@]4(O)C[C@@H](O)[C@@H](O)[C@H](OC(=O)/C=C/c5ccc(O)c(O)c5)C4)[C@@H](O)[C@H](O)[C@H]3O)c(O)c2)[C@@H]1O`, the Activity in experiment [1] is 2.42; in experiment [2], 1.85; in experiment [3], 2.1; in [4] it was 2.26; in [5] it was -0.31; in experiment [6], 2.56. The Activity in experiment [8] was determined as 2.5; in experiment [9], 1.61; in experiment [10], 2.49. For the same compound, in [7], the outcome was Active.
With `O=C(/C=C/c1ccc(O)c(O)c1)O[C@@H]1C[C@](O)(C(=O)O)C[C@@H](O)[C@H]1O`, the Activity in [1] is 2.42; in experiment [2], 1.85; in experiment [3], 2.1; in experiment [4] it was 2.26; in experiment [5], -0.31; in experiment [6], 2.56. For the same compound, the Activity in experiment [8] was found to be 2.5; in [9], 1.61; in [10], 2.49. The outcome in experiment [7] was Active.
